Data on 7 compounds can be found in ChEMBL document CHEMBL2062366, “Synthesis and biological evaluation of purpurealidin E-derived marine sponge metabolites: aplysamine-2, aplyzanzine A, and suberedamines A and B” (2012).

What all share (type): functional
Test [1] deals with Staphylococcus epidermidis. Nature of the test: Antibacterial activity against Staphylococcus epidermidis NCTC 11047 after 24 hrs. To be noted: NCTC 11047, 24 h. The method in brief: (§1)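 Agar dilution in Isosensitest agar at final compound levels of 128–1 μg/mL, from 10 mg/mL DMSO stocks. Solvent-only control plates covered the same DMSO range. Strains were pre-grown overnight on Columbia agar at 37 °C and multipoint-inoculated at 10 000 cfu/spot. Plates were read after 24 h at 37 °C. MIC was taken as the lowest concentration giving no visible growth, with tests repeated on a separate occasion.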

In test [2] the test system is Mycobacterium tuberculosis. In words: Antimycobacterial activity against Mycobacterium tuberculosis H37Rv after 2 weeks by spot culture growth inhibition assay. The method in brief: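 H37Rv grown as standing culture in 7H9 + 10% ADC + 0.05% Tween-80 to McFarland 1, checked for contamination on blood agar. Culture diluted to 10³ cfu/mL; 10 μL spotted onto 7H10 agar + 10% OADC with compound, 37 °C, 2 weeks. Controls: DMSO (negative), isoniazid (positive). MIC = lowest concentration with no growth.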

For a further test, the system named is Listeria monocytogenes. In words: Antibacterial activity against Listeria monocytogenes NCTC 11994 after 24 hrs. Particulars: NCTC 11994, 24 h. The method in brief:
as §1

The next test concerns Enterococcus faecium. Nature of the test: Antibacterial activity against Enterococcus faecium NCTC 7171 after 24 hrs. Particulars: NCTC 7171, 24 h. The method in brief:
as §1

The next test has as its system Escherichia coli. Nature of the test: Antibacterial activity against Escherichia coli NCTC 10418 after 24 hrs. To be noted: NCTC 10418, 24 h. The method, boiled down:
as §1

The subject of the next test is Streptococcus pyogenes. Nature of the test: Antibacterial activity against Streptococcus pyogenes NCTC 8306 after 24 hrs. To be noted: NCTC 8306, 24 h. The method in brief:
as §1

The test system of test [3] is Staphylococcus aureus. Nature of the test: Antibacterial activity against Staphylococcus aureus NCTC 6571 after 24 hrs. Particulars: NCTC 6571, 24 h. The method, boiled down:
(§2)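 Agar dilution on Isosensitest agar with final 128−1 μg/mL compound from DMSO solution; DMSO-only control plates. Strains pre-grown overnight on Columbia agar at 37 °C, suspended in sterile water, diluted to give 10 000 cfu per spot. Incubated 37 °C, 24 h. MIC = lowest concentration completely inhibiting visible growth; repeated on a separate occasion.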

Another test deals with Bacillus subtilis. Nature of the test: Antibacterial activity against Bacillus subtilis NCTC 9372 after 24 hrs. Particulars: NCTC 9372, 24 h. The method in brief:
as §1

Test [4] has as its system Staphylococcus aureus. Nature of the test: Antibacterial activity against methicillin-resistant Staphylococcus aureus NCTC 11939 after 24 hrs. To be noted: NCTC 11939, 24 h. The method, boiled down: as §2
In a further test the test system is Enterococcus faecalis. Nature of the test: Antibacterial activity against Enterococcus faecalis NCTC 775 after 24 hrs. Particulars: NCTC 775, 24 h. The method, boiled down:
as §1

A further test relates to Nakaseomyces glabratus. Nature of the test: Antifungal activity against Candida glabrata NCPF 9725 after 24 hrs. To be noted: NCPF 9725, 24 h. The method in brief:
as §1

In the next test the test system is Candida albicans. Nature of the test: Antifungal activity against Candida albicans ATCC 90028 after 24 hrs. Particulars: ATCC 90028, 24 h. The method in brief: as §1
Test [5] can be described thus: Growth inhibition of human NCI60 cells after 48 hrs by sulforhodamine B assay. To be noted: NCI60, 48 h. The method in brief: (§3)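 Run at the NCI Developmental Therapeutics Program under the standard DTP NCI60 protocol. Total cell protein was measured by sulforhodamine B staining at time 0 and after 48 h exposure. GI50, the concentration giving a 50% reduction of growth, was estimated from dose–response curves.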
For orientation: Sulforhodamine B stains cellular protein and so reports cell mass.

The next test deals with K562. In words: Growth inhibition of human K562 cells after 48 hrs by sulforhodamine B assay. Particulars: K562, 48 h, pooled result: one value given for 6 cell lines, strains, targets or settings. The method in brief:
as §3

In brackets after ≈: the same amount, converted by molar mass. Activity calls are given as the source filed them. No cut-off for these calls is given here.

As usually defined, the MIC is the lowest concentration found to suppress growth. As to `CNC(Cc1cc(Br)c(OC)c(Br)c1)C(=O)NCCCOc1c(Br)cc(CCN(C)C)cc1Br.Cl` (centres undefined) [ANOMOIAN A], the MIC in test [1] was determined as 64 µg/mL; in [2] (336 h), 25 µg/mL; in the test on Listeria monocytogenes, 64 µg/mL; against Enterococcus faecium, 64 µg/mL; against Escherichia coli it was 64 µg/mL; in the test with Streptococcus pyogenes, 64 µg/mL. For the same compound, the minimal inhibitory concentration (MIC) came to 64 µg/mL with Staphylococcus aureus [3], 32 µg/mL with Bacillus subtilis and 64 µg/mL in the test with Staphylococcus aureus [4].

Turning to `COc1ccc(C/C(=N\O)C(=O)NCCc2cc(Br)c(OCCCN(C)C)c(Br)c2)cc1Br`, the minimal inhibitory concentration (MIC) in test [1] is 64 µg/mL (≈ 98.4 µM); in test [2] (336 h), 25 µg/mL (≈ 38.4 µM); with Listeria monocytogenes, 64 µg/mL (≈ 98.4 µM); against Enterococcus faecalis it was 64 µg/mL (≈ 98.4 µM); with Enterococcus faecium, 64 µg/mL (≈ 98.4 µM); against Streptococcus pyogenes it was 32 µg/mL (≈ 49.2 µM). The minimum inhibitory concentration (MIC) in the test on Staphylococcus aureus [3] came to 32 µg/mL (≈ 49.2 µM); against Bacillus subtilis, 32 µg/mL (≈ 49.2 µM); in the test with Staphylococcus aureus [4] it was 64 µg/mL (≈ 98.4 µM).

Regarding `COc1c(Br)cc(C[C@@H](C(=O)NCCc2cc(Br)c(OCCCN(C)C)c(Br)c2)N(C)C)cc1Br` [APLYZANZINE A], the minimum inhibitory concentration (MIC) in test [1] stood at 16 µg/mL (≈ 21.5 µM); in [2] (336 h), 25 µg/mL (≈ 33.6 µM); in the test with Nakaseomyces glabratus, 64 µg/mL (≈ 86.1 µM); with Listeria monocytogenes, 32 µg/mL (≈ 43.1 µM); in the test on Enterococcus faecalis, 32 µg/mL (≈ 43.1 µM); with Enterococcus faecium it was 32 µg/mL (≈ 43.1 µM). Besides, the minimal inhibitory concentration (MIC) against Escherichia coli stood at 32 µg/mL (≈ 43.1 µM); in the test with Streptococcus pyogenes, 16 µg/mL (≈ 21.5 µM); against Staphylococcus aureus [3], 32 µg/mL (≈ 43.1 µM); against Bacillus subtilis, 16 µg/mL (≈ 21.5 µM); against Candida albicans it was 64 µg/mL (≈ 86.1 µM); in the test with Staphylococcus aureus [4], 32 µg/mL (≈ 43.1 µM).

`CN[C@@H](Cc1ccc(OC)c(Br)c1)C(=O)NCCc1cc(Br)c(OCCCN(C)C)c(Br)c1` [SUBEREDAMINE B] returned an MIC in test [2] (336 h) of 40 µg/mL (≈ 61.5 µM). Besides, the GI50 is 5.47 µM in test [5] (read-out: GI50) and 4.79 µM in [5] (read-out: pGI50 (converted)).

For the compound `CN[C@@H](Cc1cc(Br)c(OC)c(Br)c1)C(=O)NCCc1cc(Br)c(OCCCN(C)C)c(Br)c1`, the GI50 was 2.17 µM in the test on K562 (read-out: GI50) and 4.79 µM in the test with K562 (read-out: pGI50 (converted)).

Regarding `CN(C)CCCOc1c(Br)cc(CCN)cc1Br`, the MIC entry in [2] was “inactive”.

As for `COc1ccc(C[C@H](N)C(=O)NCCc2cc(Br)c(OCCCN(C)C)c(Br)c2)cc1Br` [SUBEREDAMINE A], the MIC was 64 µg/mL (≈ 101 µM) in test [1], 50 µg/mL (≈ 78.6 µM) in [2] (336 h) and 64 µg/mL (≈ 101 µM) against Bacillus subtilis.
